Assay results published in ChEMBL document CHEMBL1128270 (J Med Chem, 1995).

Experiments:
[1] = biological target: T1, 5-hydroxytryptamine receptor 1A (Rattus norvegicus, UniProt P19327); assay: In vitro binding affinity measured on serotonin 5-hydroxytryptamine 1A receptor using [3H]8-OH-DPAT as radioligand.
T1 sequence (P19327 whole entry): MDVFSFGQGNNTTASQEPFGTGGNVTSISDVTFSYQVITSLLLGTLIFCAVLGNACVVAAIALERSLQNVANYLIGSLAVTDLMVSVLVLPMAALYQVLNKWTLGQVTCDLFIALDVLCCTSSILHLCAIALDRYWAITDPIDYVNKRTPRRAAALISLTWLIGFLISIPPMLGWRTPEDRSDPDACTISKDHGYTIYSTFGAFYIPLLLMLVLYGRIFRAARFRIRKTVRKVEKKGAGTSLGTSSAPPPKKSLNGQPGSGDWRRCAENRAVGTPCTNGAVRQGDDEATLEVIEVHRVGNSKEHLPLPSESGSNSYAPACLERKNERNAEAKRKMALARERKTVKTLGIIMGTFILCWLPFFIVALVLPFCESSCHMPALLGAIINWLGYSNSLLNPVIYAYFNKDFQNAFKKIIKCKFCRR

[2] = biological target: T2, Adrenergic receptor alpha-1 (Rattus norvegicus, UniProt P15823+P23944+P43140); assay: In vitro binding affinity measured on alpha-1 adrenergic receptor using [3H]prazosin as radioligand.; type: protein assay
T2 sequence (P15823 whole entry): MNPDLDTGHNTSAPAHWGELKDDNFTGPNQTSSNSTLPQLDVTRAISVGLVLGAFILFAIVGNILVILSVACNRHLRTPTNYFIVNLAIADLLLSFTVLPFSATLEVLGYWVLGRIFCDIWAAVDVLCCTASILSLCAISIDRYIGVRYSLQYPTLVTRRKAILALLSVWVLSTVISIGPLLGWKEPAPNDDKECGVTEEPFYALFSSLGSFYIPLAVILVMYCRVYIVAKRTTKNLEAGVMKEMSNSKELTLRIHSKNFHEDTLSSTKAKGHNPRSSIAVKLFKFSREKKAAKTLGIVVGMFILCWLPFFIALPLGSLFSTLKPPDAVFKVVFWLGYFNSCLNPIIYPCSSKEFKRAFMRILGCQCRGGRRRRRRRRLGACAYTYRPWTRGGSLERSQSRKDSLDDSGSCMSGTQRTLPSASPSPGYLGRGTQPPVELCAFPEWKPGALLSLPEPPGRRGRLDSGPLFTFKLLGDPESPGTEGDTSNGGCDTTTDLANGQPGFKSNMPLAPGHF
T2 sequence (P23944 whole entry): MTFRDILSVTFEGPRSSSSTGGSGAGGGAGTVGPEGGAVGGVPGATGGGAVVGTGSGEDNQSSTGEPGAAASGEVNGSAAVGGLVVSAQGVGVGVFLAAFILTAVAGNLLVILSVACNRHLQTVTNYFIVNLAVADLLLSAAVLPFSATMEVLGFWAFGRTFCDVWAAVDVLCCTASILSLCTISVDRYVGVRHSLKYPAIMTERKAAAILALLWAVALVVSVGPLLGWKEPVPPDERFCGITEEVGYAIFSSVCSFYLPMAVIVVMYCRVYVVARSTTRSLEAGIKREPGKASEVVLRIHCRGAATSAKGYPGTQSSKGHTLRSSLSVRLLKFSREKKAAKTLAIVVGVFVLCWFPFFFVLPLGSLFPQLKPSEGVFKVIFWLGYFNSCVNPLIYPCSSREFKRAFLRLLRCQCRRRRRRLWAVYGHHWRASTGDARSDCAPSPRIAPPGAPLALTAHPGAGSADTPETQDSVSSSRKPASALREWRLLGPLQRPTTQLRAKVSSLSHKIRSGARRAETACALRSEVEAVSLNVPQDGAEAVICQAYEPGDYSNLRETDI
T2 sequence (P43140 whole entry): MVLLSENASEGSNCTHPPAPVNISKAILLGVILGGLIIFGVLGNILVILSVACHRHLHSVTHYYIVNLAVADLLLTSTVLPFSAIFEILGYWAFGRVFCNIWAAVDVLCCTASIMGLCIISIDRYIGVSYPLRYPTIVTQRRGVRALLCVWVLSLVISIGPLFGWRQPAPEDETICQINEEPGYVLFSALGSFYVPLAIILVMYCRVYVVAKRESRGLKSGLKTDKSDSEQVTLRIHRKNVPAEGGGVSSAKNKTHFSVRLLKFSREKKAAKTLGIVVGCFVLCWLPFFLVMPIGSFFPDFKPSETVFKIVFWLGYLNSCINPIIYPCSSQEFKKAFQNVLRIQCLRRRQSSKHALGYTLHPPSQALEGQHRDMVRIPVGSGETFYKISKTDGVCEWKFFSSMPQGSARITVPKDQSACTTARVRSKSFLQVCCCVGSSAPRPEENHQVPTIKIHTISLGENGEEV

[3] = biological target: D(2) dopamine receptor (Rattus norvegicus, UniProt P61169); assay: The compound was evaluated for the binding affinity towards Dopamine receptor D2 binding site using [3H]spiroperidol.
Chain of D(2) dopamine receptor (P61169 whole entry): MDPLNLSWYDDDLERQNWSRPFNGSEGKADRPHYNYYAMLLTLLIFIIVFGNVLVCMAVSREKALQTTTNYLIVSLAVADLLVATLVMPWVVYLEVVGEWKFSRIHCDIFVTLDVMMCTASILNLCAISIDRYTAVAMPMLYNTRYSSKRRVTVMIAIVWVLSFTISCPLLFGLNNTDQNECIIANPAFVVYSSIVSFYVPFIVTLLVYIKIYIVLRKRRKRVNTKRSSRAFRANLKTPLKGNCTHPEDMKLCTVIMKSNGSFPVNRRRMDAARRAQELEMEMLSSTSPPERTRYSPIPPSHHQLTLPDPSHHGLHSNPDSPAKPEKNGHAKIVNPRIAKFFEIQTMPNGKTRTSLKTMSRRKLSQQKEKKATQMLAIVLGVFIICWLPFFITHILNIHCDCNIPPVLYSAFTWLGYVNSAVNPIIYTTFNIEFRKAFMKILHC
Procedure, shortened: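 IC50 came from 7–9 drug concentrations in triplicate, over 2–4 independent experiments, analysed with EBDA. Specific binding exceeded 75% of total.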

[4] = Selectivity as the ratio of IC50 value against alpha-1 receptor to that of 5-hydroxytryptamine 1A receptor
Procedure, shortened: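 Ratio of the α1 IC50 to the 5-HT1A IC50 ([3H]-8-OH-DPAT, rat cortex). For α1, male Sprague-Dawley rat cortex membranes were prepared in 50 mM Tris-HCl pH 7.7 with 10 μM pargyline and 0.1% ascorbate.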

[5] = system: Dopamine D2 receptor and serotonin 1a receptor (Rattus norvegicus); assay: Selectivity as the ratio of IC50 value against D-2 receptor to that of 5-hydroxytryptamine 1A receptor

IC50 [1]: 40.3 nM
IC50 [2]: 1960 nM
IC50 [3]: 1200 nM
Selectivity [4]: 49
Selectivity [5]: 30
Structure (SMILES): COc1ccc2c(c1)C(NCCN1CCN(c3ccccc3OC)CC1)CCC2 (stereo not given)
